STAT1 inh = STAT1 signaling inhibition | NIH 3T3 STAT1-luciferase reporter, IFN-gamma, luminescence | inhibition, % at 5.5 µM | hit rate 0.35% among 200,000 | AID 920;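 active = inhibition above a set limit, the mean inhibition across all tested compounds plus 3 SD, cut at about 34% in these data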;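 also: 0% = IFN-gamma with DMSO and 100% = IFN-gamma with 300 µM nifuroxazide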
APP 5'UTR act = APP 5'UTR luciferase reporter activation; SH-SY5Y APP 5'UTR luciferase reporter, luminescence; zero percent = DMSO vehicle wells; activation, % at 2 µM; hit rate 1% among 190,000;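 active = activation above a set limit, based on mean plus 3 SD of controls, cut at about 140% in these data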
STAT1 act = increases IFN-gamma driven STAT1 reporter signal; NIH 3T3 STAT1-luciferase reporter, luminescence; 100% = IFN-gamma alone, no compound; activation (% of control), % at 5.5 µM; hit rate 2.6% among 200,000; AID 932;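 active = activation above the screen-wide mean activation plus 3 SD, cut at about 130% in these data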;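 also: raw ratio to IFN-gamma control signal so 100% means no change and 0% no light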
STAT3 act = STAT3 signaling activation; AID 871; U3A cells, IL-6 STAT3-luciferase reporter, luminescence; 100% = signal with IL-6 EC80 alone; activation (% of control), % at 5.6 µM; hit rate 0.91% among 190,000;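 active = activation above the screen-wide mean of compound activation plus 3 SD, cut at about 130% in these data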;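 also: 0% = background luminescence of wells with medium and substrate only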
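Assay system – human STAT1-deficient U3A cells with stable STAT3-luciferase reporter · Also added – IL-6 (33 ng/mL) · Schedule – compound 1 h, then IL-6 6 h at 37 °C · Technique – reporter luminescence signal · Evaluation – % activation versus median of IL-6-stimulated wells · Benchmarks – IL-6-only wells as 100% reference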
Pf gamet viab = kills late stage P. falciparum gametocytes; AID 743093; hit rate 0.065% among 150,000; P. falciparum stage V gametocytes, ATP luminescence, 24 h; inhibition, % at 10.9 µM;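 active = inhibition above the mean plus 3 SD of compounds within the control limits, set per campaign, cut at about 38% in these data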;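 also: 0% = DMSO wells and 100% = medium only without gametocytes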
NF-kB expr up = NF-kB expression increase, human neuronal cells; NF-kB reporter expression; hits give high values; hit rate 1.6% among 190,000; fold change at 12.5 µM; in the data active = fold change above about 3.3
An asterisk follows results filed as active; · = no result shown. Rows were chosen to be rich in hits. Some 3.9% of all compounds tested hit in one or more screens of this group.

SMILES	STAT1 inh	APP 5'UTR act	STAT1 act	STAT3 act	Pf gamet viab	NF-kB expr up
CC(=O)c1cnc2cc(-c3ccc(C)cc3)nn2c1C	-41	60	137*	101	·	6.6*
CCn1c2ccccc2c2cc(NC(=O)c3cc(OC)c(OC)c(OC)c3)ccc21	-3	-8	103	116	4	3.2
Nc1ccc(CCc2nc3ccccc3o2)cc1	-42	163*	138*	89	·	3
Nc1cc(Cl)ccc1N1CCCCCC1	2	10	100	101	·	0.95
N#Cc1cn(-c2ccccc2)nc1-c1ccc2c(c1)OCCO2	-50	118	146*	114	20	2.2
O=C(/C=C/c1ccccc1)Nc1ccc2c(c1)C(=O)NC2=O	-31	8	129*	98	·	1.5
CC12CC3CC(C)(C1)CC(Nc1nc(N4CCOCC4)nc4ccccc14)(C3)C2	·	·	·	·	2	·
CC1CCC/C(=C\Nc2ccc3c(c2)OCO3)C1=O (stereo not given)	-36	0	133*	117	-13	1
Cn1nc(-c2ccccc2)cc1NC(=O)c1cccs1	·	·	·	·	-10	·
Cc1cc(C(=O)CN2C(=O)C3CC=CCC3C2=O)c(C)n1-c1ccccc1 (stereo not given)	-43	184*	138*	90	-9	2.2
CCOc1ccc(/C=C/C2=NNC(=O)CC2)cc1	-31	51	129*	98	·	2
Cc1ccc(-c2cc(C(=O)N3CCOCC3)c3ccccc3n2)cc1	-2	20	102	115	·	1
Nc1c(C(=O)Nc2ccc(Cl)cc2)oc2ccccc12	-78	213*	170*	173*	·	5.6*
O=C(c1cc(-c2cccs2)on1)N1CCN(c2ccccc2)CC1	-2	10	102	96	·	3.2
CC(=O)NCC(=O)N1CCCC(C(=O)c2ccc(Oc3ccccc3)cc2)C1 (stereo not given)	-6	8	105	106	15	1.5
Cc1ccc(-n2nc3ccc(NC(=O)c4ccco4)cc3n2)cc1	-21	42	119	103	·	1.9
COC(=O)/C=c1/sc2n(c1=O)CCN=2	-3	-4	103	99	-22	1
C#Cc1ccc(CN2CCN(Cc3ccsc3)C(CCO)C2)cc1 (stereo not given)	6	-8	93	99	11	1
O=[N+]([O-])c1cccc(-c2nc3ccc([N+](=O)[O-])cc3[nH]2)c1	-22	22	123	82	1	1.6
CC(=O)OCc1nc2ccccc2s1	-38	17	135*	163*	1	1.3
O=C(Nc1ccc(NC(=O)c2ccco2)c(Cl)c1)c1ccccc1	-29	45	125	87	5	1.2
Cc1ccc(C(=O)Nc2ccc(S(=O)(=O)N3CCOCC3)cc2)cc1Br	·	·	·	·	18	·
COc1ccc(C(=O)Nc2nc(-c3cccs3)cs2)cc1	-41	84	137*	91	9	1.5
Cc1ccc(C)c(C(=O)COc2ccc(C)nc2[N+](=O)[O-])c1	3	1	97	104	-22	1.2
CCC(CO)Nc1ncnc2c1cnn2-c1ccc(Cl)cc1 (stereo not given)	-52	162*	147*	88	·	0.69
SMILES	STAT1 inh	APP 5'UTR act	STAT1 act	STAT3 act	Pf gamet viab	NF-kB expr up
C=CCOC(=O)C1=C[C@H](c2ccccc2)[C@@H](CCCO)[C@H](OCC)O1	16	11	87	·	·	1
CC1Cc2ccccc2N1C(=O)CSc1ncc(-c2ccc(F)cc2)n1C (stereo not given)	-36	104	133*	97	-9	0.93
COc1ccc(OC)c(NC(=O)Cn2nc(C)c3ccccc3c2=O)c1	·	·	·	·	17	·
Clc1cc(Br)ccc1OCCOCCN1CCOCC1	-9	11	108	100	·	3.6*
CNc1cnn(-c2ccc(C)cc2)c(=O)c1Cl	-32	70	129*	108	3	2.6
Cc1cccnc1NC(=O)c1c(O)c2cccc3c2n(c1=O)CCC3	1	-22	101	106	·	1
CN(C)CCCN(C(=O)/C=C/c1cccs1)c1nc2c(F)cccc2s1	0	29	99	98	7	5.4*
O=C(O)CSCC(=O)Nc1ccc(C2CCCCC2)cc1	52*	-67	52	23	-9	0.19
CCN(CC)c1ccc(/C=N/N2CCN(Cc3ccccc3)CC2)cc1	-4	-6	102	103	-5	1.4
CC1CCCCN1CCCNC(=O)c1cc(Br)c(Br)[nH]1 (stereo not given)	-8	2	107	99	0	0.83
COc1cccc(/C=N/N2CCN(c3ccccc3OC)CC2)c1	-35	32	135*	88	19	1.9
O=C(Cc1ccccc1)Nc1ncccc1Cl	·	·	·	·	-16	·
Cc1ccc(S(=O)(=O)N(c2ccc(Br)cc2)C2C=CS(=O)(=O)C2)cc1 (stereo not given)	9	24	90	97	-12	1.1
O=C(c1cc(-c2cccs2)on1)N1CCN(c2ccc(F)cc2)CC1	-1	-1	101	94	·	3.4*
Cc1ccc(N/C=C/C(=O)c2ccccc2)cc1Br	·	·	·	·	1	·
O=C(Nc1cccc(F)c1)c1ccco1	-10	33	107	88	-10	1.3
CCOC(=O)c1cnn(-c2ccc(C(F)(F)F)cn2)c1N	-49	28	145*	108	·	2.6
Cc1ccccc1/C=N/Nc1nc2ccccc2[nH]1	-5	94	103	87	·	1
Cc1ccc(C(=O)CSc2nnnn2C(C)C)c(C)c1	30	155*	72	35	-5	3
COc1cc(CNC2CCCC2)cc(Cl)c1OCc1ccccc1F	-2	9	102	97	·	0.81
O=C(O/N=C/c1ccc2c(c1)OCO2)c1ccccc1Cl	-4	7	103	98	·	3.7*
COc1ccc2c(c1)Cc1sc(NC(C)=O)nc1-2	-49	123	146*	99	12	1.9
Cc1ccc(C(=O)CSc2nnc(C(C)C)n2C)cc1C	-22	15	118	107	4	3.4*
CCOc1cc(/C=C2/NC(=O)N(Cc3ccccc3F)C2=O)ccc1O	-11	-25	104	87	-20	5.9*
O=C(N/N=C\CCc1ccccc1)c1ccco1	-38	43	134*	108	6	1.2
CC1CCCN(c2ccc3nc4ccccc4c(=O)n3n2)C1 (stereo not given)	51*	175*	51	38	·	2.1
